Test results published in ChEMBL document CHEMBL5390295, “Isolinderalactone Ameliorates the Pathology of Alzheimer's Disease by Inhibiting the JNK Signaling Pathway” (2023).
Calls of active or inactive are those of the source. The rule behind the calls is not given here.

Experiments:
[1] = test system: Mus musculus; assay: Anti-alzheimer activity against APP/PS1 dE9 double transgenic mouse model assessed as increase in platform crossings at 5 mg/kg, ip administered once daily for 30 consecutive days […] by morris water maze test; format: functional, organism-based; conditions: time 30.0 day
Outline: (§1)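 Female APP/PS1 mice, 10 months old, about 30 g, 10 per group. Dosing was intraperitoneal in 1× PBS, once daily for one month (1 or 10 mg/kg test; 5 mg/kg donepezil). WT and untreated APP/PS1 controls got PBS. Morris water maze: training days 1–4, averaged escape latency. Day-5 probe trial ran 60 s with the platform removed, recording platform crossings and time per quadrant. Mean ± SEM.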

[2] = test system: Mus musculus; assay: Anti-alzheimer activity against APP/PS1 dE9 double transgenic mouse model assessed as decrease in escape latency at 5 mg/kg, ip administered once daily for 30 consecutive day measured on day 5 by morris water maze test; format: functional, organism-based; conditions: time 30.0 day; outline: as §1
[3] = test system: Mus musculus; assay: Anti-alzheimer activity against APP/PS1 dE9 double transgenic mouse model assessed as increase in time spent in the target quadrant at 5 mg/kg, ip administered once daily for 30 consecutive days measured on day 5 by morris water maze test; format: functional, organism-based; conditions: time 30.0 day; outline: as §1
[4] = test system: Mus musculus; assay: Anti-alzheimer activity in hippocampus of APP/PS1 dE9 double transgenic mouse model assessed as reduction in amyloid beta plaque deposition at 5 mg/kg, ip administered once daily for 30 consecutive days by immunofluorescence staining; format: functional, organism-based; conditions: time 30.0 day
Outline: (§2)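 Brains from dosed female APP/PS1 mice (10 months) were fixed in 4% paraformaldehyde at 4 °C for 24–48 h, taken through a sucrose gradient and OCT, and cut into 15 μm sections. Sections were permeabilized with 0.3% Triton X-100, blocked in 10% BSA for 1 h, and incubated with primary antibody overnight at 4 °C (1:200). Secondary was 1:500 for 1 h at 25 °C, with DAPI counterstain and confocal imaging, in triplicate.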

[5] = test system: Mus musculus; assay: Anti-alzheimer activity in hippocampus of APP/PS1 dE9 double transgenic mouse model assessed as decrease in MDA level at 5 mg/kg, ip administered once daily for 30 consecutive days […]; format: functional, organism-based; conditions: time 30.0 day
Outline: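 Hippocampal tissue from dosed APP/PS1 mice was lysed in RIPA. SOD activity was read by WST-8/xanthine oxidase formazan kit assay and MDA by lipid peroxidation kit, with absorbance on a microplate reader.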

[6] = test system: Mus musculus; assay: Anti-alzheimer activity in hippocampus of APP/PS1 dE9 double transgenic mouse model assessed as increase in SOD content at 5 mg/kg, ip administered once daily for 30 consecutive days by immunofluorescence analysis; format: functional, organism-based; conditions: time 30.0 day
[7] = test system: Mus musculus; assay: Neuroprotective activity in APP/PS1 dE9 double transgenic mouse model assessed as improvement in spatial memory at 5 mg/kg, ip administered once daily for 30 consecutive days […] by morris water maze test; format: functional, organism-based; conditions: time 30.0 day; outline: as §1
[8] = test system: Mus musculus; assay: Anti-alzheimer activity in hippocampus of APP/PS1 dE9 double transgenic mouse model assessed as reduction in glial cell aggregation at 5 mg/kg, ip administered once daily for 30 consecutive days by immunofluorescence staining; format: functional, organism-based; conditions: time 30.0 day; outline: as §2
[9] = test system: PC-12; assay: Neuroprotective activity against Abeta1-42 induced rat PC12 cells assessed as effect on Bcl2/Bax ratio level at 1.25 uM preincubated for 0.5 hrs followed by Abeta1-42 induction and measured after 24 hrs by Western blot analysis; format: functional, cell-based; conditions: time 24.5 hrs
Outline: (§3)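 Aβ1–42 challenge in PC12 cells was 10 μM for 24 h after 3 h pretreatment at 10 μM. SP600125 (1.25 μM) was added 0.5 h before pretreatment where used. Cells were lysed in RIPA and protein measured by BCA. Blotting used PVDF transfer, 5% BSA/TBST block for 2 h, primaries 1:1000 overnight at 4 °C, and HRP secondary for 2 h. Bcl-2/Bax ratio and band intensities were quantified.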

[10] = test system: PC-12; assay: Neuroprotective activity against Abeta1-42 induced rat PC12 cells assessed as effect on cleaved caspase-3 protein level at 1.25 uM preincubated for 0.5 hrs followed by Abeta1-42 induction and measured after 24 hrs by Western blot analysis; format: functional, cell-based; conditions: time 24.5 hrs; outline: as §3

Row | SMILES | Activity [1] | Activity [2] | Activity [3] | Activity [4] | Activity [5] | Activity [6] | Activity [7] | Activity [8] | Activity [9] | Activity [10]
1 | COc1cc2c(cc1OC)C(=O)C(CC1CCN(Cc3ccccc3)CC1)C2 (stereo not given) | Active | Active | Active | Active | Active | Active | Active | Active |  | 
2 | O=C1c2ccccc2-c2n[nH]c3cccc1c23 |  |  |  |  |  |  |  |  | inactive | inactive
